Columns and labels:
Leishmania donovani = assay: Antileishmanial activity against Leishmania donovani MHOM/ET/67/L82 amastigotes assessed as growth inhibition incubated for 70 hrs by resazurin based inverted microscopic analysis; assay type: functional, organism-based
Summary of the method: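 Axenic L. donovani amastigotes (MHOM/ET/67/L82); racemates tested unless stated; miltefosine as positive control. Some values come from a separate run and were rescaled by that run's relative miltefosine IC50.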

L6 = assay: Cytotoxicity against rat L6 cells assessed as reduction in cell viability incubated for 70 hrs by resazurin staining based inverted microscopic analysis; settings: L6, 70 h
Summary of the method: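 Rat L-6 skeletal myoblast line; racemates tested unless stated.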

[1] = Selectivity index, ratio of IC50 for cytotoxicity against rat L6 cells to IC50 for antileishmanial activity against Leishmania donovani MHOM/ET/67/L82 amastigotes; assay type: toxicity, cell-based; settings: for selectivity ratio: read-out: Ratio IC50
[2] = Leishmania donovani, MHOM/ET/67/L82, 70 h

SMILES | IC50 (Leishmania donovani; [2]) | IC50 (L6) | selectivity ratio [1] | IC50 (Leishmania donovani) | Ratio IC50 [1]
CC(C)OC(=O)/C=C/c1cc(O)c2c(c1)[C@@H](C(=O)OC(C)C)[C@H](c1ccc(O)c(O)c1)O2 | 0.65 µM | 10.6 µM | 16.4 |  | 
CC(C)OC(=O)/C=C/c1cc(O)c2c(c1)[C@H](C(=O)OC(C)C)[C@@H](c1ccc(O)c(O)c1)O2 |  |  |  | 0.53 µM | 19.3
COC(=O)/C=C/c1cc(O)c2c(c1)[C@H](C(=O)OC)[C@@H](c1ccc(O)c(O)c1)O2 (racemic) | 12.6 µM | 0.37 µM | 0.03 |  | 
COC(=O)/C=C/c1ccc2c(c1)[C@H](C(=O)OC)[C@@H](c1ccc(O)cc1)O2 (racemic) | 7.84 µM | 23.2 µM | 3 |  | 
COc1cc([C@H]2Oc3c(OC)cc(/C=C/CO)cc3[C@@H]2CO)ccc1O (racemic) | 160 µM | 74.2 µM | 0.5 |  | 
COC(=O)/C=C/c1cc(OC)c2c(c1)[C@H](C(=O)OC)[C@@H](c1ccc(O)c(OC)c1)O2 (racemic) | 10.6 µM | 2.43 µM | 0.2 |  | 
CC(C)NC(=O)/C=C/c1cc(O)c2c(c1)[C@H](C(=O)NC(C)C)[C@@H](c1ccc(O)c(O)c1)O2 (racemic) | 82.3 µM | 55.5 µM | 0.7 |  | 
COc1cc([C@H]2Oc3ccc(Br)cc3[C@@H]2CO)c(Br)cc1O (racemic) | 10.7 µM | 40.6 µM | 3.8 |  | 
COc1cc(Br)c([C@H]2Oc3ccc(Br)cc3[C@@H]2CO)cc1OC (racemic) | 11.4 µM | 21 µM | 1.8 |  | 
COc1cc([C@H]2Oc3ccc(Cl)cc3[C@@H]2C)cc(Cl)c1O (racemic) | 13.4 µM | 64.2 µM | 4.8 |  | 
OC[C@H]1c2ccccc2O[C@@H]1c1ccc(O)cc1 (racemic) | 158 µM | 217 µM | 1.4 |  | 
COc1cc([C@H]2Oc3c(OC)cc(/C=C/C(=O)OC(C)C)cc3[C@@H]2C(=O)OC(C)C)ccc1O (racemic) | 3.95 µM | 10.3 µM | 2.6 |  | 
CC(C)(C)OC(=O)/C=C/c1cc(F)c2c(c1)[C@H](C(=O)OC(C)(C)C)[C@@H](c1ccc(O)c(F)c1)O2 (racemic) | 1.97 µM | 9.22 µM | 4.7 |  | 
CC(C)(C)CC(=O)/C=C/c1cc(O)c2c(c1)[C@H](C(=O)CC(C)(C)C)[C@@H](c1ccc(O)c(O)c1)O2 (racemic) | 3.42 µM | 2.45 µM | 0.7 |  | 
COc1cc([C@H]2Oc3ccc(Br)cc3[C@@H]2CO)cc(Br)c1O (racemic) | 12.1 µM | 45.4 µM | 3.8 |  | 
COc1cc([C@H]2Oc3ccc(Br)cc3[C@@H]2C)c(Br)cc1O (racemic) | 15 µM | 18.2 µM | 1.2 |  | 
CCCCOC(=O)/C=C/c1cc(OC)c2c(c1)[C@H](C(=O)OCCCC)[C@@H](c1ccc(O)c(OC)c1)O2 (racemic) | 3.11 µM | 8.18 µM | 2.6 |  | 
COc1cc([C@H]2Oc3c(OC)cc(/C=C/C(=O)NC(C)C)cc3[C@@H]2C(=O)NC(C)C)ccc1O (racemic) | 53.6 µM | 77.2 µM | 1.4 |  | 
CC(C)(C)OC(=O)/C=C/c1cc(O)c2c(c1)[C@H](C(=O)OC(C)(C)C)[C@@H](c1ccc(O)c(O)c1)O2 (racemic) | 1.66 µM | 9.05 µM | 5.5 |  | 

SMILES | IC50 (Leishmania donovani; [2]) | IC50 (L6) | selectivity ratio [1] | IC50 (Leishmania donovani) | Ratio IC50 [1]
COc1cc([C@H]2Oc3ccc(Br)cc3[C@@H]2C)ccc1O (racemic) | 24.8 µM | 13.1 µM | 0.5 |  | 
COc1ccc([C@H]2Oc3ccc(C=O)cc3[C@@H]2C)cc1 (racemic) | 30.5 µM | 43.8 µM | 1.4 |  | 
CCOC(=O)/C=C/c1ccc2c(c1)[C@H](C(=O)OCC)[C@@H](c1ccc(O)cc1)O2 (racemic) | 7.45 µM | 26.3 µM | 3.5 |  | 
CC(=O)OC[C@H]1c2cc(Br)ccc2O[C@@H]1c1ccc(O)cc1 (racemic) | 13.7 µM | 55.5 µM | 4 |  | 
CCOC(=O)/C=C/c1cc(O)c2c(c1)[C@H](C(=O)OCC)[C@@H](c1ccc(O)c(O)c1)O2 (racemic) | 3.87 µM | 9.99 µM | 2.6 |  | 
COc1ccc([C@H]2Oc3ccccc3[C@@H]2COC(C)=O)cc1 (racemic) | 58.4 µM | 43.9 µM | 0.8 |  | 
COc1cc([C@H]2Oc3c(OC)cc(/C=C/C(=O)NCCO)cc3[C@@H]2C(=O)NCCO)ccc1O (racemic) | 212 µM | 212 µM | 1 |  | 
CC(C)CC(=O)/C=C/c1cc(O)c2c(c1)[C@H](C(=O)CC(C)C)[C@@H](c1ccc(O)c(O)c1)O2 (racemic) | 4.42 µM | 5 µM | 1.1 |  | 
CC(C)OC(=O)/C=C/c1ccc2c(c1)[C@H](C(=O)OC(C)C)[C@@H](c1ccc(O)cc1)O2 (racemic) | 4.21 µM | 14.3 µM | 3.4 |  | 
CC(C)(C)OC(=O)/C=C/c1ccc2c(c1)[C@H](C(=O)OC(C)(C)C)[C@@H](c1ccc(O)cc1)O2 (racemic) | 6.07 µM | 13.3 µM | 2.2 |  | 
COc1cc([C@H]2Oc3ccc(Cl)cc3[C@@H]2C)ccc1O (racemic) | 16.1 µM | 55.4 µM | 3.4 |  | 
OC[C@H]1c2ccccc2O[C@@H]1c1ccc(O)c(Br)c1 (racemic) | 43.8 µM | 115 µM | 2.6 |  | 
CCCCOC(=O)/C=C/c1cc(O)c2c(c1)[C@H](C(=O)OCCCC)[C@@H](c1ccc(O)c(O)c1)O2 (racemic) | 1.66 µM | 9.34 µM | 5.6 |  | 
COc1ccc([C@H]2Oc3ccc(Br)cc3[C@@H]2C)cc1Br (racemic) | 29.7 µM | 39.7 µM | 1.3 |  | 
OC[C@H]1c2cc(Br)ccc2O[C@@H]1c1ccc(O)c(Br)c1 (racemic) | 21.8 µM | 64.8 µM | 3 |  | 
COc1cc([C@H]2Oc3ccc(Br)cc3[C@@H]2C)cc(Br)c1O (racemic) | 17.2 µM | 44.8 µM | 2.6 |  | 
CCCNC(=O)/C=C/c1cc(OC)c2c(c1)[C@H](C(=O)NCCC)[C@@H](c1ccc(O)c(OC)c1)O2 (racemic) | 8.88 µM | 73.8 µM | 8.3 |  | 
COc1cc([C@H]2Oc3ccccc3[C@@H]2C)ccc1O (racemic) | 59 µM | 84.4 µM | 1.4 |  | 
COc1ccc([C@H]2Oc3ccccc3[C@@H]2CO)cc1OC (racemic) | 136 µM | 53.7 µM | 0.4 |  | 

SMILES | IC50 (Leishmania donovani; [2]) | IC50 (L6) | selectivity ratio [1] | IC50 (Leishmania donovani) | Ratio IC50 [1]
CCCCCCCCOC(=O)/C=C/c1cc(O)c2c(c1)[C@H](C(=O)OCCCCCCCC)[C@@H](c1ccc(O)c(O)c1)O2 (racemic) | 23.5 µM | 19.1 µM | 0.8 |  | 
COc1ccc([C@H]2Oc3ccccc3[C@@H]2C)cc1 (racemic) | 99.9 µM | 154 µM | 1.6 |  | 
OC[C@H]1c2cc(Br)ccc2O[C@@H]1c1ccc(O)cc1 (racemic) | 18.8 µM | 22 µM | 1.2 |  | 
COc1cc([C@H]2Oc3c(OC)cc(/C=C/C(=O)O)cc3[C@@H]2C(=O)O)ccc1O (racemic) | 6.89 µM | 259 µM | 37.6 |  | 
CCOC(=O)/C=C/c1cc(OC)c2c(c1)[C@H](C(=O)OCC)[C@@H](c1ccc(O)c(OC)c1)O2 (racemic) | 9.1 µM | 4.42 µM | 0.5 |  | 
COc1cc([C@H]2Oc3ccc(Br)cc3[C@@H]2CO)ccc1O (racemic) | 30.5 µM | 32.3 µM | 1.1 |  | 
COc1cc([C@H]2Oc3ccccc3[C@@H]2CO)ccc1O (racemic) | 185 µM | 58 µM | 0.3 |  | 
COc1cc([C@H]2Oc3c(OC)cc(/C=C/C(=O)OC(C)(C)C)cc3[C@@H]2C(=O)OC(C)(C)C)ccc1O (racemic) | 2.1 µM | 11.4 µM | 5.4 |  | 
CCCCOC(=O)/C=C/c1ccc2c(c1)[C@H](C(=O)OCCCC)[C@@H](c1ccc(O)cc1)O2 (racemic) | 10.8 µM | 14.3 µM | 1.3 |  | 
COc1ccc([C@H]2Oc3ccc(Br)cc3[C@@H]2C)cc1 (racemic) | 31.8 µM | 60.3 µM | 1.9 |  | 
COc1ccc([C@H]2Oc3ccc(Br)cc3[C@@H]2CO)cc1OC (racemic) | 33.8 µM | 21.2 µM | 0.6 |  | 
OC[C@H]1c2ccccc2O[C@@H]1c1ccccc1Br (racemic) | 21.7 µM | 25.4 µM | 1.2 |  | 
COc1ccc([C@H]2Oc3ccccc3[C@@H]2CO)cc1 (racemic) | 70.3 µM | 43.6 µM | 0.6 |  | 
C=CCOC(=O)/C=C/c1cc(O)c2c(c1)[C@H](C(=O)OCC=C)[C@@H](c1ccc(O)c(O)c1)O2 (racemic) | 6.32 µM | 6.41 µM | 1 |  | 
COc1cc([C@H]2Oc3c(OC)cc(/C=C/C(=O)CC(C)C)cc3[C@@H]2C(=O)CC(C)C)ccc1O (racemic) | 3.81 µM | 5.29 µM | 1.4 |  | 
COc1ccc([C@H]2Oc3ccc(/C=C/C(C)=O)cc3[C@@H]2C)cc1 (racemic) | 17.4 µM | 9.35 µM | 0.5 |  | 
OC[C@H]1c2ccccc2O[C@@H]1c1cc(Br)c(O)c(Br)c1 (racemic) | 10.1 µM | 109 µM | 10.8 |  | 
CCCCCCCCCCCCCCCCOP(=O)([O-])OCC[N+](C)(C)C [MILTEFOSINE] | 0.77 µM |  |  |  | 

— ChEMBL document CHEMBL4765412, “(±)-trans-2-phenyl-2,3-dihydrobenzofurans as leishmanicidal agents: Synthesis, in vitro evaluation and SAR analysis” (Eur J Med Chem, 2020)
